Paper PMC4617824 (Cancer research, 2014)

How the values were obtained:
[1] = test system: phosphorylated levels of GST-Cables1 (endogenous Akt); assay type: cell-based; conditions: for block of IGF-1-induced enhancement of GST-Cables1 phosphorylation: 10 μM inhibitor 1 h, then 100 ng/ml IGF 15 min, serum-starved cells
[2] = test system: Akt phosphorylation at T473 (Akt pT473); experiment: A549 xenograft tumors: Akt phosphorylation; assay type: in vivo, lung cancer A549 xenograft mouse model; conditions: compared with vehicle, Figure S1
[3] = test system: phosphorylation of Cables1 at T44 and T150; experiment: A549 xenograft tumors: Cables1 phosphorylation; assay type: in vivo, lung cancer A549 xenograft mouse model; conditions: Figure S1
14-3-3ν = 14-3-3ν (UniProt Q04917); experiment: TR-FRET titration; conditions: reference: unphosphorylated T44 peptide; sites T44
UniProt Q04917, sequence (Q04917 whole entry, looked up): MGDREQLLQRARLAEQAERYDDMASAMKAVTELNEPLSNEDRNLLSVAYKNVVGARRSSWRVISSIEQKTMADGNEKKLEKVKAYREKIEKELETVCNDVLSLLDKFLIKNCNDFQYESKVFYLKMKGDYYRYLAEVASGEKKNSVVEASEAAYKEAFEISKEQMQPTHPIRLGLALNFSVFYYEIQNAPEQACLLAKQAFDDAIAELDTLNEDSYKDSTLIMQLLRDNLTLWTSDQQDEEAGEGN

[4] = test system: Cables1 binding to 14-3-3 (GST-Cables1 / His-14-3-3γ); conditions: COS7 lysates expressing GST-Cables1 and His-14-3-3γ, 0.5 h, room temperature
How it was run: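 COS7 cells co-expressing His-14-3-3γ and GST-Cables1 were lysed. Lysates were incubated 0.5 h at room temperature with calf intestinal phosphatase, with phosphatase inhibitors (5 mM Na4P2O7, 5 mM NaF, 5 mM Na3VO4), or untreated. His-14-3-3γ complexes were captured on nickel-charged resin (2 h, 4°C), washed, and eluted by boiling in SDS sample buffer. GST-Cables1 was detected by Western blot.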

O.O=C(O)C(F)(F)F.O=c1[nH]c2ccccc2n1C1CCN(Cc2ccc(-c3nc4cc5[nH]cnc5cc4nc3-c3ccccc3)cc2)CC1 [AKT1/2 inhibitor] was tested, and the “block of IGF-1-induced enhancement of GST-Cables1 phosphorylation” value [1] was “totally blocked”.

In the case of CC(C)n1nc(-c2ccc3oc(N)nc3c2)c2c(N)ncnc21 [INK128], the “Akt pT473 level in tumors” value [2] is reported as “reduced”, the “phosphorylation of Cables1 at T44 in tumors” value ([3]; pT44, compared with vehicle) is reported as “decreased” and the “phosphorylation of Cables1 at T150 in tumors” value ([3]; pT150, compared with vehicle) is reported as “decreased”.

With O=c1cc(N2CCOCC2)oc2c(-c3ccccc3)cccc12 [LY294002] the “block of IGF-1-induced enhancement of GST-Cables1 phosphorylation” value [1] was “totally blocked”.

“Cables1 (from UniProt Q8TDN4-2) pT44 peptide” was tested, and the “binding against the reference” value (14-3-3ν) was “stronger”.

In the case of IGF-1: IGF-1, Sigma-Aldrich, the “phosphorylated levels of GST-Cables1” value ([1]; 100 ng/ml IGF, 15 min, cells serum-starved 24 h, GST pull-down, Western blot) is reported as “markedly enhanced”.

B1: CIP: calf intestinal phosphatase (protein, UniProt P19111 20-506, looked up)
Intestinal-type alkaline …: LVPVEEEDPAFWNRQAAQALDVAKKLQPIQTAAKNVILFLGDGMGVPTVTATRILKGQMNGKLGPETPLAMDQFPYVALSKTYNVDRQVPDSAGTATAYLCGVKGNYRTIGVSAAARYNQCKTTRGNEVTSVMNRAKKAGKSVGVVTTTRVQHASPAGAYAHTVNRNWYSDADLPADAQMNGCQDIAAQLVNNMDIDVILGGGRKYMFPVGTPDPEYPDDASVNGVRKRKQNLVQAWQAKHQGAQYVWNRTALLQAADDSSVTHLMGLFEPADMKYNVQQDHTKDPTLQEMTEVALRVVSRNPRGFYLFVEGGRIDHGHHDDKAYMALTEAGMFDNAIAKANELTSELDTLILVTADHSHVFSFGGYTLRGTSIFGLAPSKALDSKSYTSILYGNGPGYALGGGSRPDVNDSTSEDPSYQQQAAVPQASETHGGEDVAVFARGPQAHLVHGVEEETFVAHIMAFAGCVEPYTDCNLPAPTTATSIPD
In the case of B1, the “Cables1 binding to 14-3-3 after CIP treatment” value [4] is reported as “reduced”.
